In ChEMBL document CHEMBL1128261, “Synthesis and biological activity of thiazolylindolequinones, analogues of the natural product BE 10988” (J Med Chem, 1995):

How the values were obtained:
SK-BR-3 = test: The IC50 value was measured on human breast cancer cell line SK-BR-3.; assay type: functional, cell-based
In short: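 SKBr3 breast cancer cells were seeded at 10^4 cells/well for exponential growth over 4 days. Graded compound concentrations were added 2 h after plating (4 wells per concentration), with continuous exposure for 4 days and MTT growth readout. Each experiment was done at least twice, and IC50 was derived from the cumulative data.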

V79 [1] = test: The IC50 value was measured on V79 cells in the presence of air using MTT assay.; assay type: functional, cell-based; conditions: Cricetulus griseus
In short: (§1)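 V79 Chinese hamster cells were exposed to drug under aerobic (air) or hypoxic (N2) conditions. After the drug was removed, cells proliferated for 3 days before MTT assay. IC50 is the concentration killing 50% of cells under the initial treatment condition.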

V79 [2] = test: The IC50 value was measured on V79 cells in the presence of nitrogen using MTT assay.; assay type: functional, cell-based; conditions: Cricetulus griseus; in short: as §1
[3] = Ratio of IC50 against V79 cells in the presence of air to that of nitrogen.; assay type: functional

IC50 (SK-BR-3) [µM]	Compound	IC50 (V79 [1]) [µM]	IC50 (V79 [2]) [µM]	Ratio [3]
4.8	CCOC(=O)c1coc(-c2cn(C)c3c2C(=O)C(OC)=CC3=O)n1	51.7	46	1.1
27.8	CCOC(=O)c1csc(-c2cn(C)c3c2C(=O)C(OC)=CC3=O)n1	423	345	1.2
0.73	Cc1csc(-c2cn(C)c3c2C(=O)C(=N)C=C3O)n1	10.3	6	1.7
1.4	COC1=CC(=O)c2c(c(-c3nc(C)cs3)cn2C)C1=O	72.9	47.7	1.5
8.7	Cn1cc(-c2nc(C(N)=O)cs2)c2c1C(=O)C=C(N)C2=O	6.2	5.1	1.2
16.9	CCOC(=O)c1nc(-c2cn(C)c3c2C(=O)C(OC)=CC3=O)cs1	38.7	60.9	0.64
4.1	Cn1cc(-c2csc(C(N)=O)n2)c2c1C(=O)C=C(N)C2=O	5.5	4.1	1.3

Compound	IC50 (SK-BR-3) [µM]	IC50 (V79 [1]) [µM]	IC50 (V79 [2]) [µM]	Ratio [3]
O=C1c2c(O)ccc(O)c2C(=O)c2c(NCCNCCO)ccc(NCCNCCO)c21 [MITOXANTRONE]	0.016			
